Measured values pooled from the literature.
Target: Casein kinase I isoform gamma-3 (CSNK1G3, Homo sapiens, UniProt Q9Y6M4)

`COc1cc(Nc2ncc(F)c(Nc3ccc4c(n3)NC(=O)C(C)(C)O4)n2)cc(OC)c1OC` has an inhibition of 0% (binding, competition with immobilised ligand; 10 µM).
For `Cn1cc(-c2cccc(N3CCc4c(sc5c4CC(C)(C)C5)C3=O)c2CO)cc(Nc2ccncn2)c1=O`, the inhibition was -1% (enzyme activity, inhibitor; 1 µM).
`CC(C)(C)c1cc(C=C(C#N)C#N)cc(Br)c1O` has a remaining activity of 85.8% (enzyme activity, inhibitor; 0.5 µM).
`Cn1cc(-c2cc(F)cc(N3CCn4c(cc5c4CCCC5)C3=O)c2CO)cc(Nc2ccc(N3CCN(C4COC4)CC3)cn2)c1=O` has an inhibition of 7% (enzyme activity, inhibitor; 0.1 µM).
`N#CC1(c2ccccn2)CCN(Cc2cc(C(=O)O)c(=O)n3ccccc23)CC1` has a remaining binding of 93% (cell-free assay, competition with immobilised ligand; 1 µM).
`COc1ncccc1-c1cnn2ccc(N3CCN(C(=O)OC(C)C)CC3)nc12` gave a remaining binding of 92% (binding, competition with immobilised ligand; 1 µM).
`O=c1[nH]c2ccccc2n1C1CCN(Cc2ccc(-c3[nH]c4cc5ncnc5cc4nc3-c3ccccc3)cc2)CC1` gave a remaining signal of 96.5% (cell-free assay; 0.5 µM).
With `Cn1cncc1[C@@](O)(COc1ccc(C#N)cc1-c1ccc(OC(F)(F)F)cc1)c1ccc(C#N)cc1` the remaining binding was 100% (cell-free assay, competition with immobilised ligand; 1 µM).
The remaining binding of `Cc1nn(C)cc1-c1nc2c(N3CCN(Cc4ccc(Cl)cc4)CC3)c(Cl)cnc2[nH]1` is reported as 100% (binding, competition with immobilised ligand; 1 µM).
